The source made the active and inactive calls. No cut-off for these calls is given here.
Columns and labels:
[1] = tested on: Staphylococcus aureus; test: Antibacterial activity against Staphylococcus aureus RN4220 ATCC 35556 incubated overnight by microbroth dilution method; assay type: functional
Summary of the method: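 Bacteria grown in LB medium. CLSI microbroth dilution in 96-well plates, overnight at 37 °C without shaking. MIC99 taken as the lowest concentration giving complete growth inhibition. Three independent determinations, reported as mean ± SD.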

[2] = tested on: Staphylococcus aureus; test: Antibacterial activity against methicillin-resistant Staphylococcus aureus clinical isolate 20225B SPA type 15 after 24 hrs by microbroth dilution method; assay type: functional
Summary of the method: (§1)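 MRSA isolates from ICU surfaces, stored at −80 °C and grown in Mueller-Hinton broth. Overnight cultures diluted and added to serially diluted compound at ~10⁵ CFU/mL, broth microdilution. Plates incubated 24 h at 37 °C, growth read as absorbance at 620 nm. MIC99 taken as the lowest concentration giving complete growth inhibition.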

[3] = tested on: Staphylococcus aureus; test: Antibacterial activity against methicillin-resistant Staphylococcus aureus clinical isolate 20467BA SPA type 59 after 24 hrs by microbroth dilution method; assay type: functional; summary of the method: as §1
[4] = tested on: Pseudomonas aeruginosa; test: Antibiofilm activity against Pseudomonas aeruginosa PAO1 ATCC 47085 assessed as dispersal of formed biofilm after 24 hrs by crystal violet staining-based spectrophotometry; assay type: functional, organism-based
Summary of the method: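 Biofilms first grown 24 h on peg lids without compound, then washed. Pegs transferred into serially diluted compound in 10% LB-PBS and incubated a further 24 h at 37 °C. Remaining biofilm stained with crystal violet, eluted in ethanol and read at 600 nm. 300 μM EDTA as positive control for dispersal.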

[5] = tested on: Staphylococcus aureus; test: Bactericidal activity against Staphylococcus aureus RN4220 ATCC 35556 in exponential-phase assessed as reduction in bacterial burden at 4 times MIC99 after 2 to 6 hrs by time-kill assay; assay type: functional, organism-based
Summary of the method: (§2)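 Overnight cultures washed and resuspended in PBS, then diluted 100-fold into LB (exponential-phase model) or into 1% PBS (stationary-phase model). Test agent added at 4× MIC99. Incubated at 37 °C with shaking at 200 rpm. CFU counted on LB agar at 0, 2, 4 and 6 h.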

[6] = tested on: Pseudomonas aeruginosa; test: Bactericidal activity against Pseudomonas aeruginosa PAO1 ATCC 47085 in exponential-phase assessed as reduction in bacterial burden at 4 times MIC99 upto 6 hrs by time-kill assay; assay type: functional; summary of the method: as §2
[7] = Cytotoxicity against HEK293T/17 cells after 48 hrs by MTS conversion assay; assay type: cell-based, HEK-293T; conditions: human
Summary of the method: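 HEK293T/17 and A549 cells maintained in DMEM with 10% FBS at 37 °C, 5% CO2. Seeded at 10⁴ cells per well; after 24 h, washed with PBS and exposed to serially diluted compound for 48 h. Viability read by MTS conversion. CC50 obtained by nonlinear regression.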

[8] = Selectivity index, ratio of CC50 for HEK293T/17 cells to MIC99 for Pseudomonas aeruginosa PAO1 ATCC 47085; assay type: toxicity, cell-based; conditions: human, read-out: Selectivity Index
Summary of the method: (§3)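 CC50: HEK293T/17 or A549 cells seeded at 10⁴ per well in DMEM with 10% FBS at 37 °C, 5% CO2. After 24 h, wells PBS-washed and serially diluted compound applied for 48 h, with viability read by MTS and CC50 taken by nonlinear regression. MIC99 by CLSI broth microdilution, overnight at 37 °C without shaking, from three independent tests. SI = CC50/MIC99.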

[9] = Selectivity index, ratio of CC50 for HEK293T/17 cells to MIC99 for Escherichia coli ANS1; summary of the method: as §3
[10] = Selectivity index, ratio of CC50 for human A549 cells to MIC99 for Pseudomonas aeruginosa PAO1 ATCC 47085; assay type: toxicity, cell-based; conditions: read-out: Selectivity Index; summary of the method: as §3
[11] = Selectivity index, ratio of CC50 for human A549 cells to MIC99 for Escherichia coli ANS1; summary of the method: as §3
[12] = tested on: Caenorhabditis elegans; test: Toxicity in adult L4/juvenile L1 stages of Caenorhabditis elegans N2 assessed as deleterious effect on genotype at 64 ug/ml incubated for 96 hrs measured every 12 hrs; assay type: organism-based; conditions: in vivo
[13] = Toxicity in adult L4/juvenile L1 stages of Caenorhabditis elegans N2 assessed as survival at 64 ug/ml incubated for 96 hrs measured every 12 hrs; assay type: organism-based; conditions: in vivo
Summary of the method: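 C. elegans N2 kept on NGM agar at 22 °C. Compound mixed into molten NGM agar at 64 μg/mL. L4 adults, L1 juveniles and synchronized eggs transferred onto test plates and held at 22 °C for 96 h. Death, development and egg production checked every 12 h.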

[14] = tested on: Caenorhabditis elegans; test: Toxicity in adult L4/juvenile L1 stages of Caenorhabditis elegans N2 assessed as effect on locomotion at 64 ug/ml incubated for 96 hrs measured every 12 hrs; assay type: organism-based; conditions: in vivo
[15] = tested on: Caenorhabditis elegans; test: Toxicity in adult L4/juvenile L1 stages of Caenorhabditis elegans N2 assessed as effect on egg production at 64 ug/ml incubated for 96 hrs measured every 12 hrs; assay type: organism-based; conditions: in vivo
Summary of the method: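 C. elegans N2 maintained on NGM agar at 22 °C. Compound mixed into molten NGM agar at 64 μg/mL. L4 adults, L1 juveniles and synchronized eggs transferred onto test plates and kept 96 h at 22 °C. Checked every 12 h for death, development and egg production. Gentamicin and […] as controls.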

[16] = tested on: Pseudomonas aeruginosa; test: Bactericidal activity against Pseudomonas aeruginosa PAO1 ATCC 47085 assessed as reduction in bacterial burden at 4 times MIC99; assay type: functional
[17] = tested on: Staphylococcus aureus; test: Antibacterial activity against Staphylococcus aureus RN4220 ATCC 35556 in early exponential-phase assessed as numerous spherical double layered mesosome like structures at 2 times MIC99 after 30 to 60 mins by transmission electron microscopy; assay type: functional, organism-based
Summary of the method: (§4)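 Cells grown in LB to early exponential phase (OD600 ~0.4). Exposed to 2× MIC99 for 15–60 min, washed twice in phosphate buffer, fixed in 2.5% glutaraldehyde, then imaged by transmission electron microscopy.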

[18] = tested on: Staphylococcus aureus; test: Antibacterial activity against Staphylococcus aureus RN4220 ATCC 35556 in early exponential-phase assessed as lysis of cells at 2 times MIC99 after 30 to 60 mins by transmission electron microscopy; assay type: functional, organism-based; summary of the method: as §4
[19] = tested on: Pseudomonas aeruginosa; test: Antibacterial activity against Pseudomonas aeruginosa PAO1 ATCC 47085 in early exponential-phase assessed as membrane damage at 2 times MIC99 after 15 mins by transmission electron microscopy; assay type: functional, organism-based; summary of the method: as §4
[20] = tested on: Staphylococcus aureus; test: Antibacterial activity against Staphylococcus aureus RN4220 ATCC 35556 at 0.5 times MIC99 after 24 hrs by checkerboard assay in presence of norfloxacin; assay type: functional
Summary of the method: (§5)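 Checkerboard assay: compound serially diluted along one axis of a 96-well plate and antibiotic along the other, in LB. Each well inoculated with 2 × 10⁴ CFU and incubated 24 h at 37 °C. ΣFIC = FIC A + FIC B, where each FIC is the combination MIC99 divided by the MIC99 of that drug alone.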

[21] = tested on: Pseudomonas aeruginosa; test: Antibacterial activity against Pseudomonas aeruginosa PAO1 ATCC 47085 at 0.5 times MIC99 after 24 hrs by checkerboard assay in presence of kanamycin; assay type: functional; summary of the method: as §5
[22] = tested on: Pseudomonas aeruginosa; test: Bactericidal activity against Pseudomonas aeruginosa PAO1 ATCC 47085 assessed as reduction in bacterial burden at 0.5 times MIC99 after 3 to 24 hrs by time kill assay in presence of 0.5 times MIC99 of kanamycin relative to control; assay type: functional, organism-based
Summary of the method: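 Combination time-kill in LB at 1 × 10⁶ CFU/mL starting inoculum. Arms were compound or kanamycin alone at 1× and 0.5× MIC99, and the two combined at 0.5× MIC99 each. Incubated at 37 °C with shaking at 300 rpm. Viable counts taken by dilution and plating on LB agar at 0, 3, 6 and 24 h.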

Cl.Cl.S=C(NCCCNCCCCCNCCCNC(=S)NCC(c1ccccc1)c1ccccc1)NCC(c1ccccc1)c1ccccc1 showed an MIC99 [1] of 2 µg/mL, an MIC99 [2] of 1 µg/mL and an MIC99 [3] of 1 µg/mL. For the same molecule, the Activity [4] was “Active”, the Activity [5] was “Active” and the Activity [6] was 4 deltalog10CFU/ml. The CC50 at 48 h [7] was 32 µg/mL, the selectivity ratio [8] was 4 and the “Selectivity Index” value [9] was 16. For the same molecule, the selectivity ratio [10] was 8, the “Selectivity Index” value [11] was 32 and the Activity [12] was “Non-toxic”. The survival at 96 h, 64 ug/ml [13] was 100%, the Activity [14] was “Non-toxic” and the Activity [15] was “Non-toxic”. For the same molecule, the Activity [16] was >2 deltalog10CFU/ml, the Activity [17] was “Active” and the Activity [18] was “Active”. For the same molecule, the Activity [19] was “Active”, the “fractional inhibitory concentration index (FICI)” value [20] was 0.75 and the “fractional inhibitory concentration index (FICI)” value [21] was 0.75. For the same molecule, the Activity [22] was “Active”.
